Source: ChEMBL document CHEMBL1926607 (J Med Chem, 2011)

How the values were obtained:
D(2) dopamine receptor = D(2) dopamine receptor (Rattus norvegicus, UniProt P61169); experiment: Displacement of [3H]spiperone from dopamine D2 receptor in Sprague-Dawley albinus rat striatal membranes after 15 mins; assay type: cell membranes, Membrane
[1] = biological target: T1, 5-hydroxytryptamine receptor 1A (Homo sapiens, UniProt P08908); experiment: Agonist activity at human 5HT1A receptor expressed in human HeLa cells assessed as inhibition of forskolin-stimulated cAMP production […] measured after 2 hrs by RIA; assay type: functional, cell-based
T1 sequence (P08908 whole entry): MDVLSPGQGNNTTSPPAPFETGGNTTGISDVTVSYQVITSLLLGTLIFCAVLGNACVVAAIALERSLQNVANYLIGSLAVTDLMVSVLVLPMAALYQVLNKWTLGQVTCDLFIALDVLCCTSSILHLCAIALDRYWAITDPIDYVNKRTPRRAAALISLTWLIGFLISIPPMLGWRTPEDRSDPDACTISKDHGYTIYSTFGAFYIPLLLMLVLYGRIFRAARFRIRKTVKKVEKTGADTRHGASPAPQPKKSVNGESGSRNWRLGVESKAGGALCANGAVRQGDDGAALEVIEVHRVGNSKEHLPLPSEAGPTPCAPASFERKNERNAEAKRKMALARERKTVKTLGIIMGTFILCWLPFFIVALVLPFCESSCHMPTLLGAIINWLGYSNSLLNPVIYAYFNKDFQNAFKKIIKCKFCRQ
Outline: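 HeLa cells stably expressing the h5-HT1AR, grown in DMEM with 2 mM glutamine, 1 mM pyruvate and 10% heat-inactivated FCS, and used after 2–3 days at about 7.5 × 10^4 cells/well. After a PBS wash, cells were incubated 10 min in PBS with 0.5 mM isobutylmethylxanthine and 10 μM forskolin, with or without compound. The reaction was stopped with ice-cold ethanol, extracted 2 h and lyophilized; cAMP was measured by RIA.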

[2] = biological target: 5-hydroxytryptamine receptor 2A (Rattus norvegicus, UniProt P14842); experiment: Displacement of [3H]ketanserin from 5HT2A receptor in Sprague-Dawley albinus rat frontal cortex membranes after 15 mins; assay type: cell membranes, Membrane
5-hydroxytryptamine receptor 2A, sequence (P14842 whole entry): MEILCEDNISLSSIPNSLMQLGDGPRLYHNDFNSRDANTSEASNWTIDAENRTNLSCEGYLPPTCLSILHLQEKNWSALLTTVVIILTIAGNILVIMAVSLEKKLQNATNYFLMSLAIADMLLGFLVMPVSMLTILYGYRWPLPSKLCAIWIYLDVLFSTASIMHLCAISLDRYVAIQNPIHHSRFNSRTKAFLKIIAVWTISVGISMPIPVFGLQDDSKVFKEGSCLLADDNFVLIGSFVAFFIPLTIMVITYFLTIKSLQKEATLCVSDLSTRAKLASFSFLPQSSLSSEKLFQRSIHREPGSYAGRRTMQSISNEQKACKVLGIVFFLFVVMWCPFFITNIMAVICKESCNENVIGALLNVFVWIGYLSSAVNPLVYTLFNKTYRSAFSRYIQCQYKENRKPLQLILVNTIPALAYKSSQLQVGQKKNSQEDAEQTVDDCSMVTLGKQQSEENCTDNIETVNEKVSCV
Outline: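 Rat frontal cortex membranes (male Sprague–Dawley, 180–200 g). Nonspecific binding was set with 1 μM cinanserin.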

[3] = Neuroprotective activity in Wistar rat hippocampi primary neuronal cells assessed as protection against serum-deprivation induced cell death at 10 uM after 24 hrs by MTT assay; assay type: functional, Hippocampus, Primary neuron
Outline: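 Mixed neuron-glia cultures from E18 Wistar rat hippocampi (Neurobasal plus 10% FCS), used at 11 days in vitro. Medium replaced by saline to withdraw serum; cells held 24 h with compound. Cell survival measured by MTT reduction, expressed as % protection.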

[4] = biological target: T2, 5-hydroxytryptamine receptor 3A (Rattus norvegicus, UniProt P35563); experiment: Displacement of [3H]-LY278584 from 5HT3 receptor in Sprague-Dawley albinus rat cerebral cortex membranes after 30 mins; assay type: cell membranes, Membrane
T2 sequence (P35563 whole entry): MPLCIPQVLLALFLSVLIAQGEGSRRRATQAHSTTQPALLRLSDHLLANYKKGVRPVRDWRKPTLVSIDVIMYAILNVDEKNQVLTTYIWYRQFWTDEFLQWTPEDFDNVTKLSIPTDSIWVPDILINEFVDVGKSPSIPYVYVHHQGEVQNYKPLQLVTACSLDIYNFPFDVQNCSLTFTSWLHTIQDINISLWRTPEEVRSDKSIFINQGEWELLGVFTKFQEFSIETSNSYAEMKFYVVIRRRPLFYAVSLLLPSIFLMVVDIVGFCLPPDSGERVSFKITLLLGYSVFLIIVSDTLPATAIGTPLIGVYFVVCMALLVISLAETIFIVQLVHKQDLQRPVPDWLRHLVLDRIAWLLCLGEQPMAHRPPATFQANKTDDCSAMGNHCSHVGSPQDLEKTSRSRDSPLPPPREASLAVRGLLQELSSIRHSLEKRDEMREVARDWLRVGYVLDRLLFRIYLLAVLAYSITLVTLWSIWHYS

[5] = biological target: 5-hydroxytryptamine receptor 7 (Rattus norvegicus, UniProt P32305); experiment: Displacement of [3H]-5-CT from 5HT7 receptor in Sprague-Dawley albinus rat hyphalamic membranes after 120 mins; assay type: cell membranes, Membrane
5-hydroxytryptamine receptor 7, sequence (P32305 whole entry): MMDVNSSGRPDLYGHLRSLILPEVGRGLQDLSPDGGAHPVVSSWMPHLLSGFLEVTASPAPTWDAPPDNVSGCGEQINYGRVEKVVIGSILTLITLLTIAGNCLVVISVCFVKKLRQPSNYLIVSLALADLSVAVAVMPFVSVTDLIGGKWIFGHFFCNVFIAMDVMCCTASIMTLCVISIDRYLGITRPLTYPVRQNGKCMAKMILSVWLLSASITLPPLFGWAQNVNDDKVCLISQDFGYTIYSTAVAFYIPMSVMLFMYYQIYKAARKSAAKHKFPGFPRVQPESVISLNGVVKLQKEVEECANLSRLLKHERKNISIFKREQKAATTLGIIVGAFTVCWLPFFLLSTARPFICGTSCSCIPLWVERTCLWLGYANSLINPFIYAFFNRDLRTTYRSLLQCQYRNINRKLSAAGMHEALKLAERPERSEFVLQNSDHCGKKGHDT

[6] = Neuroprotective activity in Wistar rat hippocampi primary neuronal cells assessed as protection against oxygen-glucose deprivation induced cell death at 10 uM after 18 hrs by MTT assay; assay type: functional, Hippocampus, Primary neuron
[7] = biological target: T3, 5-hydroxytryptamine receptor 1A (Homo sapiens) (UniProt P08908); experiment: Agonist activity at human 5HT1A receptor expressed in human HeLa cells assessed as inhibition of forskolin-stimulated cAMP production pretreated 20 mins before forskolin challenge measured after 2 hrs by RIA relative to control; assay type: functional, cell-based
T3 sequence (whole entry): T1 sequence (P08908 whole entry)

[8] = biological target: T4, 5-hydroxytryptamine receptor 1A (Rattus norvegicus, UniProt P19327); experiment: Displacement of [3H]-8-OH-DPAT from 5-HT1A receptor in Sprague-Dawley albinus rat cerebral cortex membranes after 15 mins; assay type: cell membranes, Membrane
T4 sequence (P19327 whole entry): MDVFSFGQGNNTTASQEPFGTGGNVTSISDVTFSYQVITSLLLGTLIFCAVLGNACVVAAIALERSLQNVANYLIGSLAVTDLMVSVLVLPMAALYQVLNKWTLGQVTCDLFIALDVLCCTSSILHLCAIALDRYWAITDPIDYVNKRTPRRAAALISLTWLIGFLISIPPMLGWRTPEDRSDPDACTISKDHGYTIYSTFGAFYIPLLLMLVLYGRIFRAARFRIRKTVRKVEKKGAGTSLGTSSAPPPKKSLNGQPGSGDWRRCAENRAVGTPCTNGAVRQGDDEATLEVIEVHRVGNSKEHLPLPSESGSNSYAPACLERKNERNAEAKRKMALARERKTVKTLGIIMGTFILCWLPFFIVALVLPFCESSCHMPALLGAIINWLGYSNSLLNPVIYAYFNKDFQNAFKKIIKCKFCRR

D(2) dopamine receptor, sequence (P61169 whole entry): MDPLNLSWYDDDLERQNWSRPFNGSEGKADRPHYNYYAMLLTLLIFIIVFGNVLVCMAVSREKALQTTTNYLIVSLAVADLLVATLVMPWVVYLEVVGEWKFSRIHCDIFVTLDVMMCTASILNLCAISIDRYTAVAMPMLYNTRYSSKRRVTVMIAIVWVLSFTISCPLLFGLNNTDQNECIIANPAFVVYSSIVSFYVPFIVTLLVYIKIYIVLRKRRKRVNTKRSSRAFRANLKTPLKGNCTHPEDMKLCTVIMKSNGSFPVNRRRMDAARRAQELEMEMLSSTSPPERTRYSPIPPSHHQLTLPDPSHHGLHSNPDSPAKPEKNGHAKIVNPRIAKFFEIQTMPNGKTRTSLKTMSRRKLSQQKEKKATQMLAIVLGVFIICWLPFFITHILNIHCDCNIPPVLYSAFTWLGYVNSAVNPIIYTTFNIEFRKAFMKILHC

## Cl.O=C1C2CCCN2C(=O)CN1CCCCNCC1CCc2ccccc2O1 (centres undefined)
D(2) dopamine receptor
  Ki: > 1000 nM
[1]
  EC50: 123 nM
[2]
  Ki: > 1000 nM
[3]
  Activity: 13%
[4]
  Ki: > 1000 nM
[5]
  Ki: 418 nM
[6]
  Activity: 66%
[7]
  Emax: 87.6%
[8]
  Ki: 21 nM
